From ChEMBL document CHEMBL1152606, “Thienylhalomethylketones: Irreversible glycogen synthase kinase 3 inhibitors as useful pharmacological tools” (Bioorg Med Chem, 2009)
Calls of active or inactive are those of the source. The rule behind the calls is not given here.

Assays:
[1] = target: Glycogen synthase kinase-3 beta (Homo sapiens, UniProt P49841); assay: Inhibition of GSK3-beta by liquid scintillation counting
Summary of the method: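 GSK-3β enzyme incubated with test compound at various concentrations, GS-1 peptide substrate (15 mM as printed), 15 μM ATP plus 0.2 μCi [γ-32P]ATP, in 50 mM Tris pH 7.5, 10 mM MgCl2, 1 mM EGTA, 1 mM EDTA; 20 min at 37 °C. Aliquots spotted on P81 phosphocellulose, washed in 1% phosphoric acid, counted by liquid scintillation.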

[2] = target: T1, Alpha-2A adrenergic receptor (Rattus norvegicus) (UniProt P22909); assay: Displacement of [3H]RX821002 from alpha2 adrenoceptor in rat cerebral cortex at 10 uM; assay type: tissue-based
T1 sequence (whole entry): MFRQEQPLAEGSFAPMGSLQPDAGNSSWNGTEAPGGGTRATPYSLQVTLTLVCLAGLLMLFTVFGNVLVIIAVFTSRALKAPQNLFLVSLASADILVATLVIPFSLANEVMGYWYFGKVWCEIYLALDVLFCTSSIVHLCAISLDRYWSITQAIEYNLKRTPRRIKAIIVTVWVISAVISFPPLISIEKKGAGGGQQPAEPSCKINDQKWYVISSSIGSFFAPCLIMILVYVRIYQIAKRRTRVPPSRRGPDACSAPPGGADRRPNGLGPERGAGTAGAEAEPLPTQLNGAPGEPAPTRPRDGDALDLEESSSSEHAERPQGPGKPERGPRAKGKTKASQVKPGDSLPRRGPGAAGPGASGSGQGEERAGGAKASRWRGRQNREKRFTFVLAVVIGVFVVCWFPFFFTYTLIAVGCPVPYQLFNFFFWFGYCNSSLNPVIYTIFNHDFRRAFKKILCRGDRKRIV
Summary of the method: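 Rat cerebral cortex source; [3H]RX 821002 ligand at 0.5 nM; yohimbine as reference compound; non-selective alpha-2 site.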

Rattus norvegicus [3] = species: Rattus norvegicus; assay: Displacement of [3H]cystisine from alpha-BGTX sensitive nicotinic acetylcholine receptor in rat cerebral cortex; assay type: tissue-based; design: concentration or dose not given beside the values; conditions: concentration not given here
Rattus norvegicus [4] = species: Rattus norvegicus; assay: Displacement of [3H]AMPA from AMPA receptor in rat cerebral cortex at 10 uM; assay type: tissue-based
[5] = target: Epidermal growth factor receptor (Homo sapiens) (UniProt P00533); assay: Inhibition of EGFR in human A431 at 10 uM by liquid scintillation counting in presence of [33gammaP]ATP
Summary of the method: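 EGFR kinase from A-431 cells; substrate [γ33-P]ATP plus poly GAT (0.48 mg/mL); PD 153035 reference; product measured by liquid scintillation; compounds at 10 µM.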

[6] = target: Glutamate NMDA receptor (Rattus norvegicus) (UniProt P35439+Q00959+Q00960+Q00961+Q62645+Q8VHN2+Q9R1M7); assay: Displacement of [3H]CGP39653 from NMDA receptor in rat cerebral cortex at 10 uM; assay type: tissue-based
Bos taurus = species: Bos taurus; assay: Inhibition of bovine thymus p56LCK at 10 uM by liquid scintillation counting in presence of [33gammaP]ATP
Summary of the method: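 p56lck from bovine thymus; [γ33-P]ATP with polyGT (0.5 mg/mL) substrate; staurosporine reference; liquid scintillation read-out; compounds tested at 10 µM.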

[7] = target: D(3) dopamine receptor (Homo sapiens) (UniProt P35462); assay: Displacement of [3H]spiperone from human recombinant dopamine D3 receptor expressed in CHO cells at 10 uM; assay type: cell-based
Summary of the method: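 Human recombinant D3 receptor from CHO cells; [3H]spiperone 0.3 nM as ligand; (+)-buctaclamol reference compound.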

Rattus norvegicus [8] = species: Rattus norvegicus; assay: Inhibition of rat recombinant MAPK at 10 uM by liquid scintillation counting in presence of [33gammaP]ATP
Summary of the method: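 Rat recombinant ERK42 MAP kinase expressed in E. coli; [γ33-P]ATP with MBP (0.5 mg/mL); staurosporine reference; liquid scintillation read-out; 10 µM compound.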

[9] = target: D(2) dopamine receptor (Homo sapiens) (UniProt P14416); assay: Displacement of [3H]spiperone from human recombinant dopamine D2 receptor expressed in CHO cells at 10 uM; assay type: cell-based
Summary of the method: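 Human recombinant D2 receptor expressed in CHO cells; [3H]spiperone ligand at 0.3 nM; (+)-buctaclamol as reference compound.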

[10] = Displacement of [3H]QNB from muscarinic receptor at 10 uM
[11] = tested on: 5-HT (non-selective) serotonin receptor (Rattus norvegicus); assay: Inhibition of [3H]serotonine binding to non-selective 5-HT serotoninergic receptor in rat cerebral cortex at 10 uM
[12] = target: Insulin receptor (Homo sapiens) (UniProt P06213); assay: Inhibition of human recombinant IR at 10 uM by liquid scintillation counting in presence of [33gammaP]ATP
Summary of the method: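 Human recombinant insulin receptor kinase; [γ33-P]ATP plus poly GT (0.03 mg/mL); staurosporine reference; liquid scintillation detection; 10 µM compound.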

[13] = target: Tyrosine-protein kinase ABL1 (Mus musculus) (UniProt P00520); assay: Inhibition of mouse recombinant Abl expressed in Escherichia coli at 10 uM by fluorescence polarization
[14] = target: Dual specificity mitogen-activated protein kinase kinase 1 (Oryctolagus cuniculus) (UniProt P29678); assay: Inhibition of rabbit recombinant MEK1 expressed in Escherichia coli at 10 uM by liquid scintillation counting in presence of [33gammaP]ATP
Summary of the method: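 Rabbit recombinant MEK1 from E. coli; ATP plus unactivated MAP kinase (0.01 mg/mL) as substrate; staurosporine reference; liquid scintillation detection; 10 µM.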

Rattus norvegicus [15] = species: Rattus norvegicus; assay: Displacement of [3H]cystisine from alpha-BGTX insensitive nicotinic acetylcholine receptor in rat cerebral cortex at 10 uM; assay type: tissue-based
Rattus norvegicus [16] = species: Rattus norvegicus; assay: Inhibition of rat CAM2 at 10 uM by liquid scintillation counting in presence of [33gammaP]ATP
Summary of the method: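 CaM kinase II from rat brain; [γ33-P]ATP plus autocamtide-2 (5 µM); staurosporine reference; labelled autocamtide-2 counted by liquid scintillation; compounds at 10 µM.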

[17] = target: Proto-oncogene tyrosine-protein kinase Src (Homo sapiens) (UniProt P12931); assay: Inhibition of Src at 10 uM
[18] = target: Glycogen synthase kinase-3 beta (Mus musculus) (UniProt Q9WV60); assay: Inhibition of GSK-3-beta-mediated tau phosphorylation in mouse granule cerebellar neurons cells after 16 hrs by Western blot
Summary of the method: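 Cerebellar granule neurons from P6 mice, plated on poly-L-lysine and grown 48 h in serum-free neurobasal/B-27 with 12.5 mM KCl; compounds 0.5–25 µM; LiCl 10 mM positive control with excess myo-inositol; lysates blotted with PHF-1 and Tau-1, normalised to β-actin, densitometry; mean of three experiments, control = 100 r.u.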

Sequence of Epidermal growth factor receptor (Homo sapiens) (P00533 whole entry): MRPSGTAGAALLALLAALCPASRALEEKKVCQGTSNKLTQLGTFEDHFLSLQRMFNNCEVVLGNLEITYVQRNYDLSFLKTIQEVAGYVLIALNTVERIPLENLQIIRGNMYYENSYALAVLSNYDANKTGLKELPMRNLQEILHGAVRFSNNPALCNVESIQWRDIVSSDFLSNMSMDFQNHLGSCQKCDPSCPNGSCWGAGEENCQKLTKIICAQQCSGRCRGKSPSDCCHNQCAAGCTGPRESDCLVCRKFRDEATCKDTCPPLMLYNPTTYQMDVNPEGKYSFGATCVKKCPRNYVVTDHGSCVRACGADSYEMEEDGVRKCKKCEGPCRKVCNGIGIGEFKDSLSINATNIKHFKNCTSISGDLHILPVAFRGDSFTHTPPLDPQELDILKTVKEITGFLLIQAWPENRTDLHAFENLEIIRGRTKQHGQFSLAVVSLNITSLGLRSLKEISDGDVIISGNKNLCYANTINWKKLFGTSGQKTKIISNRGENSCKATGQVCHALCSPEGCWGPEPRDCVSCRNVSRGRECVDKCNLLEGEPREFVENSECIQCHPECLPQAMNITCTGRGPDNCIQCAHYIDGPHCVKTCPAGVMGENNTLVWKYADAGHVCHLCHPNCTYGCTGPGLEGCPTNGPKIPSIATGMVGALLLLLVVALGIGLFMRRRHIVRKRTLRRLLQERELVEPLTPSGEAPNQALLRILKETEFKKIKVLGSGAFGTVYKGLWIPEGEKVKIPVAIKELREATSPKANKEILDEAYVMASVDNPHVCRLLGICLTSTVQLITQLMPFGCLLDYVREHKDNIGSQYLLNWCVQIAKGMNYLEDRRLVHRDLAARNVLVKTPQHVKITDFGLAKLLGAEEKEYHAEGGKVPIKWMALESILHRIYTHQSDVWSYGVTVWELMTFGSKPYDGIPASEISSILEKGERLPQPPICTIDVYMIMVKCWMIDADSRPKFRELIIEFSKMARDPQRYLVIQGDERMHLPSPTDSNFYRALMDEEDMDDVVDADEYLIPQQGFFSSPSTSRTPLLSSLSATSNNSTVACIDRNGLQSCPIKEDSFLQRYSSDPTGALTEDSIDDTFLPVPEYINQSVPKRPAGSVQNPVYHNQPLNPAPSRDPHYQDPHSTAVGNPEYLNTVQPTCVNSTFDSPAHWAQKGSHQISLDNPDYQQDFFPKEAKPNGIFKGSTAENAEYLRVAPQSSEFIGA
Sequence of Proto-oncogene tyrosine-protein kinase Src (Homo sapiens) (P12931 2-536 limits assumed): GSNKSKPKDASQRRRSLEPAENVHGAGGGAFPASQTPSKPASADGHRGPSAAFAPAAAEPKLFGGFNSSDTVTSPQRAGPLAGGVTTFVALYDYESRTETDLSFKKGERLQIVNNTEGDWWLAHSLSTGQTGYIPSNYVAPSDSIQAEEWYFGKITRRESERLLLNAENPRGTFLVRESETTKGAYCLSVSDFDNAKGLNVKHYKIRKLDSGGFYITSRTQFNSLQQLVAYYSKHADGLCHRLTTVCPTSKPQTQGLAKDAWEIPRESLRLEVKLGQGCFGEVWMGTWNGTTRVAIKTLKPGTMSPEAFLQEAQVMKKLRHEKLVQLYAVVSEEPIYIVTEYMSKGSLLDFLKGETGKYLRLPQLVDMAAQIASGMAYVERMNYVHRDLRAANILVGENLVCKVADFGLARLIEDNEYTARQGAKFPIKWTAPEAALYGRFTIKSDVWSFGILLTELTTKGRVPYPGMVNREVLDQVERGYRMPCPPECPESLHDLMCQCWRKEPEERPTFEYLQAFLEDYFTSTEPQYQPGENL
Sequence of Insulin receptor (Homo sapiens) (P06213 28-758 limits assumed): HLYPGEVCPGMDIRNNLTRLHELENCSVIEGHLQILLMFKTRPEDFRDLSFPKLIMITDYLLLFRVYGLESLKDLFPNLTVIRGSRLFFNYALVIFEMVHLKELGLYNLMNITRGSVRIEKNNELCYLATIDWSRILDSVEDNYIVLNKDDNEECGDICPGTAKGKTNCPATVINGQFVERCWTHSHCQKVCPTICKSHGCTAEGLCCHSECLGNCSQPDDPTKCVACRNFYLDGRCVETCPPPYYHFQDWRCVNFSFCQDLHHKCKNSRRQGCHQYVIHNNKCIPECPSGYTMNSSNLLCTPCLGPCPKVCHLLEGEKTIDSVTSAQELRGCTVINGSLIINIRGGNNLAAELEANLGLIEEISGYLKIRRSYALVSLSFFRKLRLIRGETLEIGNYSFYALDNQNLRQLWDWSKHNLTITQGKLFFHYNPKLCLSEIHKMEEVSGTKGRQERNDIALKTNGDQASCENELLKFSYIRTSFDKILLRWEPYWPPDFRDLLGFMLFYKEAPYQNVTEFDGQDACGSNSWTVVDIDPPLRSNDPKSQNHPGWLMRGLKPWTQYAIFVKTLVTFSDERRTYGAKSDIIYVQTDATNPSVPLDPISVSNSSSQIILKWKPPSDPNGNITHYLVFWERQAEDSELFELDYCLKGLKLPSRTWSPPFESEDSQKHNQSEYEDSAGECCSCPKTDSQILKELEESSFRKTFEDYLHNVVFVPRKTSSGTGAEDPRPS
Sequence of Insulin receptor (Homo sapiens) (P06213 763-1382 limits assumed): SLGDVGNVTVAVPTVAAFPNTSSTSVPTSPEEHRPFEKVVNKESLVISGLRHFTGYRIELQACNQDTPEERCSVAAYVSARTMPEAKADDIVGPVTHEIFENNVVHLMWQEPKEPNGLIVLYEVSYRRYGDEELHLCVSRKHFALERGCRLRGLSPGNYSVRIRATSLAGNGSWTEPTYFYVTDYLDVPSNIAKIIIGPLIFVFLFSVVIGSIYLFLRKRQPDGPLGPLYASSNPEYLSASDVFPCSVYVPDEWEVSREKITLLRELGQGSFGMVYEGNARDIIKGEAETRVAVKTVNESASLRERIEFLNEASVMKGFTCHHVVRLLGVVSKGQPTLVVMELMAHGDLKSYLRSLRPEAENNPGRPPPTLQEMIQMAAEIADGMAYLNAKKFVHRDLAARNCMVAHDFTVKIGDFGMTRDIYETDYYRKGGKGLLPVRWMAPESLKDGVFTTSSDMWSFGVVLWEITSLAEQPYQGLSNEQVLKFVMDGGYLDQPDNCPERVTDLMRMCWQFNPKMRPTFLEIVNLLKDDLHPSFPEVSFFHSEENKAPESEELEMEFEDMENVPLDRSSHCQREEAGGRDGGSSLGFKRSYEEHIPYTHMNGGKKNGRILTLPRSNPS
Sequence of D(3) dopamine receptor (Homo sapiens) (P35462 whole entry): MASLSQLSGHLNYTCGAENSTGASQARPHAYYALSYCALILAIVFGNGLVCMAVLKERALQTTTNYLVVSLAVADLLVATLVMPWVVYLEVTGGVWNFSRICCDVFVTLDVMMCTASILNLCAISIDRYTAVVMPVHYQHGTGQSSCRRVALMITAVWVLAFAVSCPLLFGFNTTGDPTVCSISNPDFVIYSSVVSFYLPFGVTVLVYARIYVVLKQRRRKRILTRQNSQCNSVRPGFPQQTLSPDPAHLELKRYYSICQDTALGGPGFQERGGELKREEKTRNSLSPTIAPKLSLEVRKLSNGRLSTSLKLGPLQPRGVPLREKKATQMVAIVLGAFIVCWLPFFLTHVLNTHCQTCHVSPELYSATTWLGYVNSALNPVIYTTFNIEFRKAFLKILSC
Sequence of Dual specificity mitogen-activated protein kinase kinase 1 (Oryctolagus cuniculus) (P29678 whole entry): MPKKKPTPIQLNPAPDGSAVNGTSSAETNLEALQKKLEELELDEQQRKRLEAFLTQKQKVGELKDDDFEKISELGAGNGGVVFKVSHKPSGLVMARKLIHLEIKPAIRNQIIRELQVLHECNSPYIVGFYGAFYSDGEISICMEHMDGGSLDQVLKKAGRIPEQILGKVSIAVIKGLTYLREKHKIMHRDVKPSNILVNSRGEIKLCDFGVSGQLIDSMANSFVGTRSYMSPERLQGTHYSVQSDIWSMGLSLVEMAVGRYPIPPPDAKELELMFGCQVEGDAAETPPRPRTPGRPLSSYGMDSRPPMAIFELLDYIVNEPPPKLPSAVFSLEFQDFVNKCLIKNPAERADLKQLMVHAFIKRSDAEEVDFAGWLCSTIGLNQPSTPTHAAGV
Sequence of D(2) dopamine receptor (Homo sapiens) (P14416 whole entry): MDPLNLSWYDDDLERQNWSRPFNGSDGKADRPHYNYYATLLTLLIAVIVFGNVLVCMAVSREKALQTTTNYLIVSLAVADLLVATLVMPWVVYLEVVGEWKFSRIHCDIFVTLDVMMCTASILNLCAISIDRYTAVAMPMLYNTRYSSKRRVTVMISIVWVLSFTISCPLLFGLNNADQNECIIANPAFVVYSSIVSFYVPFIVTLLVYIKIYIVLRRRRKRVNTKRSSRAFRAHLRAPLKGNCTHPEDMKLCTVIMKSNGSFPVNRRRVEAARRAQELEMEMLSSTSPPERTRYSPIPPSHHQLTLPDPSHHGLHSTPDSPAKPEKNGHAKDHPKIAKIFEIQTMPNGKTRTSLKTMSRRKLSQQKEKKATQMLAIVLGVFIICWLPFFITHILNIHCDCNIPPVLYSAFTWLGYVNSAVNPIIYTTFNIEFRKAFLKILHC
Sequence of Glycogen synthase kinase-3 beta (P49841 whole entry): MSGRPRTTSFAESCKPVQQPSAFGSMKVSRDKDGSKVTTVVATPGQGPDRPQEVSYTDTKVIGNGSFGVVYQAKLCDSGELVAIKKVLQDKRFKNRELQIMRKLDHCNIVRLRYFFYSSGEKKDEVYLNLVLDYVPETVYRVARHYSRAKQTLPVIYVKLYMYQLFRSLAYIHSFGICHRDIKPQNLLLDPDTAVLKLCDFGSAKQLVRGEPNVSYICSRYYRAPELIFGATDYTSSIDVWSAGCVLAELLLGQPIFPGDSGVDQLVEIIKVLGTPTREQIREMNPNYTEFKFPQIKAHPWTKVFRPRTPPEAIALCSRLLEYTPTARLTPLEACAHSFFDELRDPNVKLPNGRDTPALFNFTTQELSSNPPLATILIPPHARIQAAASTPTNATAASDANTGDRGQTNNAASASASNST
Sequence of Glycogen synthase kinase-3 beta (Mus musculus) (Q9WV60 whole entry, looked up): as the sequence (P49841 whole entry) above, with T390P, T392A, A400T, T402A counted along it

O=C(CBr)c1sc(Br)cc1Br
IC50 [1]: 1 µM

CCOC(=O)c1ccccc1 [ETHYL BENZOATE]
IC50 [1]: > 100 µM

CC(=O)c1csc(C(=O)CCl)c1
inhibition [2]: < 10%
inhibition (Rattus norvegicus [3]): < 10%
inhibition (Rattus norvegicus [4]): < 10%
inhibition [5]: < 10%
inhibition [6]: < 10%
inhibition (Bos taurus): < 10%
inhibition [7]: < 10%
inhibition (Rattus norvegicus [8]): < 10%
inhibition [9]: < 10%
inhibition [10]: < 10%
inhibition [11]: < 10%
inhibition [12]: < 10%
inhibition [13]: < 10%
inhibition [14]: 12%
inhibition (Rattus norvegicus [15]): 17%
inhibition (Rattus norvegicus [16]): < 10%
inhibition [17]: 22%

O=C(CCl)c1ccc(Br)s1
inhibition [2]: < 10%
inhibition (Rattus norvegicus [3]): < 10%
inhibition (Rattus norvegicus [4]): < 10%
inhibition [5]: < 10%
inhibition [6]: < 10%
inhibition (Bos taurus): < 10%
inhibition [7]: < 10%
inhibition (Rattus norvegicus [8]): < 10%
inhibition [9]: < 10%
inhibition [10]: < 10%
inhibition [11]: < 10%
inhibition [12]: < 10%
inhibition [13]: < 10%
inhibition [14]: < 10%
inhibition (Rattus norvegicus [15]): < 10%
inhibition (Rattus norvegicus [16]): 16%
Activity [18]: Active
inhibition [17]: 19%

O=C(CCCCl)c1ccc(Cl)s1
IC50 [1]: > 100 µM

CCOC(=O)c1cccs1
IC50 [1]: > 100 µM

O=C(CCCCl)c1ccc(Br)s1
IC50 [1]: > 100 µM

O=C(CCl)c1ccc(Cl)s1
inhibition [2]: < 10%
inhibition (Rattus norvegicus [3]): < 10%
inhibition (Rattus norvegicus [4]): 17%
inhibition [5]: < 10%
inhibition [6]: < 10%
inhibition (Bos taurus): < 10%
inhibition [7]: < 10%
inhibition (Rattus norvegicus [8]): < 10%
inhibition [9]: < 10%
inhibition [10]: < 10%
inhibition [11]: < 10%
inhibition [12]: < 10%
inhibition [13]: < 10%
inhibition [14]: < 10%
inhibition (Rattus norvegicus [15]): < 10%
inhibition (Rattus norvegicus [16]): < 10%
Activity [18]: Active
inhibition [17]: < 10%

O=C(CCl)c1cc(Cl)sc1Cl
inhibition [2]: < 10%
inhibition (Rattus norvegicus [3]): < 10%
inhibition (Rattus norvegicus [4]): 17%
inhibition [5]: < 10%
inhibition [6]: < 10%
inhibition (Bos taurus): 41%
inhibition [7]: < 10%
inhibition (Rattus norvegicus [8]): < 10%
inhibition [9]: < 10%
inhibition [10]: < 10%
inhibition [11]: 12%
inhibition [12]: < 10%
inhibition [13]: < 10%
inhibition [14]: < 10%
inhibition (Rattus norvegicus [15]): < 10%
inhibition (Rattus norvegicus [16]): 10%
inhibition [17]: 12%

O=C(CCCCl)c1cc(Cl)sc1Cl
IC50 [1]: > 100 µM

CC(=O)c1ccccc1 [ACETOPHENONE]
IC50 [1]: > 100 µM

O=C(CCl)c1scc(Br)c1Br
inhibition [2]: < 10%
inhibition (Rattus norvegicus [3]): < 10%
inhibition (Rattus norvegicus [4]): < 10%
inhibition [5]: < 10%
inhibition [6]: < 10%
inhibition (Bos taurus): 20%
inhibition [7]: 12%
inhibition (Rattus norvegicus [8]): < 10%
inhibition [9]: < 10%
inhibition [10]: 11%
inhibition [11]: < 10%
inhibition [12]: < 10%
inhibition [13]: < 10%
inhibition [14]: < 10%
inhibition (Rattus norvegicus [15]): < 10%
inhibition (Rattus norvegicus [16]): < 10%

CCOC(=O)c1sc(SC(C)=O)cc1O
IC50 [1]: 25 µM

CC(=O)c1ccc(Cl)cc1
IC50 [1]: > 100 µM

O=Cc1cc(Br)c(Br)s1
IC50 [1]: > 100 µM
